Experiment [1] concerns the target T1, Adenosine receptor A1 (Bos taurus, UniProt P28190).
T1 sequence (P28190 whole entry): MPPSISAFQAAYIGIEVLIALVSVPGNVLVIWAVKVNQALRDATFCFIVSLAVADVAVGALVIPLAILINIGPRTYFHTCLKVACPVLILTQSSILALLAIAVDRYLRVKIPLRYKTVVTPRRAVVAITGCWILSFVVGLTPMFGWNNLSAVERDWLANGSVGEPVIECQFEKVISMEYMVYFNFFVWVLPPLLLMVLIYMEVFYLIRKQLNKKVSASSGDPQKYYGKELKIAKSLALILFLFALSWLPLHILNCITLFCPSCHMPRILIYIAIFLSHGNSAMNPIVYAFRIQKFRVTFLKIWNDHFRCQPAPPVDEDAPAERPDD
Nature of the experiment: Displacement of [3H]CPX from adenosine A1 receptor of calf brain cortical membrane. In outline: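 Calf brain cortical membranes, about 15 μg protein, incubated with 0.1 nM [3H]CPX in 50 mM Tris-HCl pH 7.4 for 1 h at 25 °C in duplicate. Nonspecific binding was defined with 10 μM R-PIA. DMSO was at most 1% final. Filter-bound radioactivity was counted. Means of three experiments.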

In experiment [2] the target is T2, Adenosine A2 receptor (Rattus norvegicus, UniProt P29276+P30543). Nature of the experiment: (§1) Binding affinity for adenosine A2 receptor using [3H]NECA in rat striatal membrane. Format: cell membranes, Striatum.
Experiment [3] concerns the target T3, Adenosine receptor A1 (Rattus norvegicus, UniProt P25099).
T3 sequence (P25099 whole entry): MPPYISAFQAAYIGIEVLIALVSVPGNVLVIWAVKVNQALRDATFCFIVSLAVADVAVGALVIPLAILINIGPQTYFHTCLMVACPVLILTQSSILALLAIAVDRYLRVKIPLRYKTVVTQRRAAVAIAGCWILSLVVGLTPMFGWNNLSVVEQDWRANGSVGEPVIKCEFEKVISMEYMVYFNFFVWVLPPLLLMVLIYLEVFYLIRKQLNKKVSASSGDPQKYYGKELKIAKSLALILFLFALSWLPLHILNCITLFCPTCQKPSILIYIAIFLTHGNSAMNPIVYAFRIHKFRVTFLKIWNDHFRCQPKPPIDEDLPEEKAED
Nature of the experiment: Displacement of [3H]CPX from adenosine A1 receptor of rat brain cortical membrane.

Experiment [4] addresses Adenosine receptors; A1 & A2 (Rattus norvegicus) (UniProt P29276+P25099+P30543). Nature of the experiment: Ratio of Ki for adenosine A2 and A1 receptors. The experiment is classed as protein assay.
For experiment [5], the target named is T2, Adenosine A2 receptor. Described as §1. Format: cell membranes, Striatum. In outline:
(§2)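 Rat striatal membranes from male Wistar rats, treated with 2 IU/mL adenosine deaminase for 30 min at 37 °C. Binding used about 50 μg protein and 4 nM [3H]NECA in 50 mM Tris-HCl, 10 mM MgCl2, pH 7.7, with 50 nM CPA added to block A1 sites. Nonspecific binding was defined with 100 μM CPA. Incubation 1 h at 25 °C in duplicate, ended by filtration and scintillation counting.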
This is another data set of the same source.

For experiment [6], the target named is Adenosine A2 receptor (Rattus norvegicus) (UniProt P29276+P30543). In words: Inhibitory binding activity for adenosine A2 receptor using [3H]NECA in rat striatal membrane at 1 uM. The experiment is classed as cell membranes. As to conditions: Striatum. A digest of the protocol: as §2

As for `c1ccc(-c2nc3c(NC4CCCC4)[nH]c4ccccc4c-3n2)cc1`, the inhibition constant (Ki) in experiment [1] came to 1.5 nM; in experiment [2], 450 nM; in experiment [3], 10 nM.
Consider `c1ccc2c3ncnc-3c(NC3CCCC3)[nH]c2c1`, for which the Ki in experiment [1] stood at 10 nM; in experiment [2], 290 nM; in experiment [3], 43 nM. Moreover, the Ratio in experiment [4] amounted to 6.7.
Regarding `C[C@H](Cc1ccccc1)Nc1[nH]c2ccccc2c2ncnc1-2`, the inhibition constant Ki worked out at 74 nM in experiment [1], 810 nM in experiment [2] and 310 nM in experiment [3]. For the same molecule, the Ratio in experiment [4] amounted to 2.6.
With `c1ccc(Nc2[nH]c3ccccc3c3ncnc2-3)cc1`, the Ki in experiment [1] worked out at 490 nM; in experiment [3], 2100 nM; in experiment [5], 10500 nM. Further, in experiment [4], the Ratio is 5.
`c1ccc(Nc2[nH]c3ccccc3c3nc(-c4ccccc4)nc2-3)cc1`: the inhibition in experiment [6] was 9%. Besides, the Ki in experiment [1] turned out to be 50 nM; in experiment [3], 460 nM.
For the molecule `Nc1[nH]c2ccccc2c2ncnc1-2`, the Ki in experiment [1] was 1700 nM; in experiment [3], 1600 nM; in experiment [5], 1400 nM. Also, the Ratio in experiment [4] was 0.9.
`c1ccc2c3nc(C4CCCC4)nc-3c(NC3CCCC3)[nH]c2c1`: the values for the inhibitory constant (Ki) in experiment [1], in experiment [2] and in experiment [3] were 9.1 nM, 450 nM and 39 nM, respectively.
Take `C[C@@H](Cc1ccccc1)Nc1[nH]c2ccccc2c2ncnc1-2`: the inhibition constant Ki turned out to be 460 nM in experiment [1], 2800 nM in experiment [2] and 1500 nM in experiment [3]. Moreover, the Ratio in experiment [4] amounted to 1.9.
For `Nc1[nH]c2ccccc2c2nc(-c3ccccc3)nc1-2`, the Ki in experiment [1] came to 17 nM; in experiment [2] it was 290 nM; in experiment [3], 34 nM.
For `c1ccc(Nc2nc3ccccc3c3[nH]c(C4CCCC4)nc23)cc1`, in experiment [6], the inhibition turned out to be 6%. Also, the inhibitory constant (Ki) in experiment [1] came out at 23 nM; in experiment [3], 230 nM.
`Nc1[nH]c2ccccc2c2nc(C3CCCC3)nc1-2`: the Ki amounted to 290 nM in experiment [1], 740 nM in experiment [2] and 270 nM in experiment [3]. In addition, the Ratio in experiment [4] was found to be 3.

The values are drawn from ChEMBL document CHEMBL1125633, “1H-imidazo[4,5-c]quinolin-4-amines: novel non-xanthine adenosine antagonists” (J Med Chem, 1991).
